From ChEMBL document CHEMBL1129667, “Synthesis and antiviral activity of 2'-deoxy-4'-thio purine nucleosides” (J Med Chem, 1996)

Assays:
CCRF-CEM [1] = assay: Cytotoxic activity of compound against growing cultures of human leukemic T-cell lines CEM 100 uM; format: functional
MRC5 [2] = assay: Inhibitory activity of compound against human cytomegalovirus (HCMV) strain AD169 in monolayers of MRC5 cells; format: functional, cell-based
Procedure, shortened: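 MRC5 human embryonic lung monolayers infected with HCMV AD169 at ca. 0.01 infectious particles/cell. Compound added at six concentrations, each in triplicate, then incubated 5 days. IC50 estimated from well HCMV DNA measured by blotting and quantitative specific DNA hybridization. Reported value is the mean of at least two determinations done at different times.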

Homo sapiens [3] = species on record: Homo sapiens; assay: Cytotoxic activity of compound against uninfected 2.2.15 cells.; format: functional; conditions: HepG2 2.2.15
Procedure, shortened: (§1)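 Growing cultures of 2.2.15 cells, used for both antiviral effect and cytotoxicity. IC50 and CC50 each come from five compound concentrations encompassing the value. Data are means of four replicate samples.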

MRC5 [4] = assay: Cytotoxic activity of compound against uninfected MRC5 cells; format: functional; conditions: Homo sapiens
Procedure, shortened: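 Uninfected MRC5 monolayers given the same six compound concentrations in triplicate and incubated 5 days. Minimum cytotoxic dose estimated by microscopic examination.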

Homo sapiens [5] = species on record: Homo sapiens; assay: Inhibitory activity of compound against hepatitis B virus (HBV) in growing cultures of 2.2.15 cells; format: functional, cell-based; conditions: HepG2 2.2.15; procedure, shortened: as §1
IM-9 [6] = assay: Cytotoxic activity of compound against growing cultures of human leukemicB-cell line IM-9 at 100 uM; format: functional
MOLT-4 [7] = assay: Cytotoxic activity of compound against growing cultures of human leukemic T-cell lines Molt-4 100 uM; format: functional
CCRF-CEM [8] = assay: Cytotoxic activity of compound against growing cultures of human leukemic T-cell lines CEM at 100 uM; format: functional
MOLT-4 [9] = assay: Cytotoxic activity of compound against growing cultures of human leukemic T-cell lines Molt-4 at 100 uM; format: functional
CCRF-CEM [10] = assay: Cytotoxic activity of compound against growing cultures of human leukemic T-cell lines CEM; format: functional
Procedure, shortened: (§2)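 Growing cultures of the human leukemic line (T-cell CEM or Molt 4; B-cell IM-9). CC50 taken from five compound concentrations spanning the CC50. Data are means of three replicate samples.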

MOLT-4 [11] = assay: Cytotoxic activity of compound against growing cultures of human leukemic T-cell lines Molt-4; format: functional; procedure, shortened: as §2
IM-9 [12] = assay: Cytotoxic activity of compound against growing cultures of human leukemicB-cell line IM-9; format: functional; procedure, shortened: as §2

| SMILES | CC50 (CCRF-CEM [1]) [µM] | IC50 (MRC5 [2]) [µM] | CC50 (Homo sapiens [3]) [µM] | CC50 (MRC5 [4]) [µM] | IC50 (Homo sapiens [5]) [µM] | CC50 (IM-9 [6]) [µM] | CC50 (MOLT-4 [7]) [µM] | Control (CCRF-CEM [8]) [%] | Control (MOLT-4 [9]) [%] | Control (IM-9 [6]) [%] | CC50 (CCRF-CEM [10]) [µM] | CC50 (MOLT-4 [11]) [µM] | CC50 (IM-9 [12]) [µM] |
| --- | --- | --- | --- | --- | --- | --- | --- | --- | --- | --- | --- | --- | --- |
| Nc1nc(Cl)c2ncn(C3CC(O)C(CO)S3)c2n1 (stereo unspecified) | 10 | 0.1 | > 0.2 | 2 | 0.001 | 42 | 3.8 | – | – | – | – | – | – |
| CCCNc1nc(N)nc2c1ncn2C1CC(O)C(CO)S1 (stereo unspecified) | – | 2 | > 0.2 | > 50 | 0.061 | – | – | 68 | 52 | 92 | – | – | – |
| C=CCNc1nc(N)nc2c1ncn2C1CC(O)C(CO)S1 (stereo unspecified) | – | 1.5 | > 0.2 | > 200 | 0.058 | – | – | – | – | 67 | 60 | 40 | – |
| CSc1nc(N)nc2c1ncn2C1CC(O)C(CO)S1 (stereo unspecified) | – | 2 | > 200 | > 20 | 0.45 | – | – | 78 | 73 | 88 | – | – | – |
| Nc1nc(N2CCCCC2)c2ncn(C3CC(O)C(CO)S3)c2n1 (stereo unspecified) | – | 6 | > 200 | > 200 | 4 | – | – | 80 | 77 | 88 | – | – | – |
| COc1nc(N)nc2c1ncn2C1CC(O)C(CO)S1 (stereo unspecified) | – | 0.062 | 14 | > 5 | 0.0025 | – | – | – | – | – | 8 | 2 | 5 |
| Nc1nc(O)c2ncn(C3CC(O)C(CO)S3)c2n1 (stereo unspecified) | – | 0.06 | 13 | 2 | 0.002 | – | – | – | – | – | 9 | 14 | 4 |
| Nc1nc(N2CCCC2)c2ncn(C3CC(O)C(CO)S3)c2n1 (stereo unspecified) | – | 10 | > 200 | > 200 | 0.85 | – | – | 71 | 112 | 99 | – | – | – |
| Nc1nc(OCC2CC2)c2ncn(C3CC(O)C(CO)S3)c2n1 (stereo unspecified) | – | 0.6 | > 0.2 | > 20 | 0.035 | – | – | – | – | – | 41 | 13 | 61 |
| CCN(C)c1nc(N)nc2c1ncn2C1CC(O)C(CO)S1 (stereo unspecified) | – | 2 | > 200 | > 20 | 0.19 | – | – | 69 | 77 | 85 | – | – | – |
| CC(C)Nc1nc(N)nc2c1ncn2C1CC(O)C(CO)S1 (stereo unspecified) | – | 4 | > 200 | > 100 | 0.3 | – | – | 80 | 77 | 90 | – | – | – |
| Nc1nc(NC2CC2)c2ncn(C3CC(O)C(CO)S3)c2n1 (stereo unspecified) | – | 0.2 | 77 | 15 | 0.0072 | – | – | 68 | 11 | 78 | – | – | – |
| CN(c1nc(N)nc2c1ncn2C1CC(O)C(CO)S1)C1CC1 (stereo unspecified) | – | 2 | 101 | > 20 | 0.3 | – | – | 58 | – | 72 | – | 100 | – |
